# Jurkat NFkB inh – inhibitors of induced NF-kB luciferase reporter, primary screen, TCR NF-kB activation inhibitor project, cell-based, luminescence, uHTS; inhibition, % at 4 µM; 0.53% of 330,000 active; AID 435003, 2010; Jurkat, PMA/ionomycin-induced NF-kB luciferase reporter; in the data active = inhibition above about 50%
# CHOP inh – inhibitors of CHOP promoter induction, primary screen, cell-based, unfolded protein response, luciferase reporter; CHO-K1 CHOP-promoter luciferase, tunicamycin-induced, 15-18 h; 3.8% of 220,000 active; inhibition, % at 10 µM; AID 2732, 2010;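 active = compounds that reduced the stress-induced luciferase reporter signal by more than about 70% of percent inhibition, limit read from the data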;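 note: 0% = tunicamycin plus vehicle and 100% = wells without tunicamycin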
# 697 NFkB inh – inhibitors of PMA/ionomycin-induced NF-kB reporter, 697 cells, primary screen, B-cell NF-kB inhibitor project, cell-based, luminescence, uHTS | 0.33% of 330,000 active | AID 435022, 2010 | 697 B-cell NF-kB luciferase reporter, 16 h | inhibition, % at 4 µM; in the data active = inhibition above about 35%
# UPR CHOP act – activators of apoptotic CHOP UPR arm, primary screen, cell-based, CHO-CHOP luciferase reporter, luminescence, uHTS. UPR activation; percent of tunicamycin response over DMSO baseline. 0.34% of 330,000 active. activation, % at 10 µM;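 active = at 10 µM dose, activation of 40% or more, normalized to positive control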;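 note: 100% = tunicamycin at 10 µg/mL and 0% = DMSO alone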
#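 Test system: CHO CHOP reporter cells. Input: 500 CHO-CHOP cells per well. Medium: F12 with 10% FBS. Technique: luciferase luminescence. Measure: percent activation relative to tunicamycin control. Dosing: 10 µM compound, 0.5% DMSO. Timing: 16-18 h cell attachment, then 6 h compound exposure, 37 °C.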
# UPR XBP1 act – activators of adaptive XBP1 UPR arm, primary screen, cell-based, CHO-XBP1 luciferase reporter, luminescence, uHTS; IRE1-XBP1 UPR activation; percent of tunicamycin response, DMSO as zero; activation, % at 20 µM; 0.33% of 330,000 active;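 active = versus positive control, 20 µM dose yields 30% or more activation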;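 note: 100% = tunicamycin at 10 µg/mL and 0% = DMSO only wells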
#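 Assay system: CHO-XBP1 luciferase reporter cells; Schedule: 6 h treatment, 37 °C; Detection: glow luminescence from Steady-Glo reagent; Benchmarks: high control tunicamycin 10 µg/mL final, low control DMSO vehicle only.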
# Active calls of the source: *; / = not tested or not shown. The sample as a whole holds a higher share of hits than the screen did.
SMILES,Jurkat NFkB inh,CHOP inh,697 NFkB inh,UPR CHOP act,UPR XBP1 act
COc1ccc(CC(=O)Nc2cccc(-c3nnc(-c4ccco4)o3)c2)cc1,-24,59,-59,0,1
CC(C)N(Cc1nc(-c2ccc(Cl)cc2)no1)C(=O)CCC1CCCC1,-4,84*,0,1,-4
COC(=O)c1cc(Cl)c(NC(=O)/C=C/c2ccc(Cl)cc2Cl)cc1OC,-22,84*,-24,0,-2
CCn1c(Cl)c(C=O)s/c1=N\S(=O)(=O)c1ccccc1,5,105*,-81,-11,-7
O=C(c1ccc(COc2ccccc2Cl)o1)N1CCN(c2ccccc2)CC1,2,58,-17,0,-4
N#C/C(=C\c1cn(CCOc2ccccc2)c2ccccc12)C(=O)NCc1ccco1,1,52,32,1,1
Cc1cc(=O)oc2cc(NC(=O)C(C)Oc3cccc(Cl)c3)ccc12 (centres undefined),20,/,-24,2,-3
O=C(COC(=O)/C=C/c1ccccc1)NNC(=O)c1ccccc1F,11,/,12,2,0
O=C(O)c1ccc(/C=N\Nc2ccccn2)cc1,-27,/,-52,2,-1
CCCc1ccc(C(=O)NNc2cccc(C)c2)cc1,1,-13,-13,4,4
O=C(Nc1ccc(S(=O)(=O)NC2=NCCCCC2)cc1)c1ccc(Cl)c([N+](=O)[O-])c1,7,/,15,2,-3
Oc1cccc(C(O)CNCc2ccc(OCc3ccc(Cl)cc3Cl)cc2)c1 (centres undefined),-14,104*,-3,-1,2
CCOc1ccc(NC(=O)C2CCCN(S(=O)(=O)c3cccc4nsnc34)C2)cc1 (centres undefined),-3,74*,12,-1,-4
O=C(CSc1nnnn1-c1ccccc1)Nc1ccc(Cl)cc1,4,88*,17,1,1
O=C(COC(=O)c1ccccc1Nc1cccc(C(F)(F)F)c1)NCc1ccco1,-1,79*,-36,1,-1
CCOc1ccc(NC(=S)Nc2ccc(OCC)cc2)cc1,-12,8,-11,1,-2
O=C(CCl)N1N=C(c2ccco2)CC1c1cccs1 (centres undefined),/,90*,/,/,/
CCn1c(NC(=O)Nc2cccc(C)c2C)cc2sccc21,0,90*,-6,-2,-1
O=C(Cc1cccs1)Nc1cccc(-c2nnc(-c3ccco3)o2)c1,-13,38,-34,2,-3
CCOc1ccc(-c2nc(CSCC(=O)NC3CCCc4ccccc43)c(C)o2)cc1 (centres undefined),13,87*,23,1,2
Cc1[nH]c2c(ccc3ccccc32)c1C1C(CCN)C1(C)C (centres undefined),5,92*,11,1,7
COc1ccc2c(c1)c1nc3ccccc3nc1n2CCn1c(=O)oc2ccccc21,15,95*,0,-2,-2
COc1ccc2nc(NC(=O)CC3Oc4ccccc4NC3=O)sc2c1 (centres undefined),0,75*,17,1,-3
Cc1nn(-c2ccc(N3CCCCC3)nn2)c(C)c1CCC(=O)Nc1cc(F)ccc1F,-24,/,-23,4,0
Cc1cccc(NC(=O)C2CCCN(S(=O)(=O)c3ccc4[nH]c(=O)ccc4c3)C2)n1 (centres undefined),5,/,16,2,-3
SMILES,Jurkat NFkB inh,CHOP inh,697 NFkB inh,UPR CHOP act,UPR XBP1 act
CC1CCN(C(=O)c2ccc(NS(=O)(=O)c3ccc4[nH]c(=O)[nH]c4c3)cc2)CC1,9,/,7,-2,-3
O=C(Nc1ccccc1)Nc1cccc(Cl)c1,-41,95*,-47,4,0
Brc1cc2c(cc1Br)OCCOCCOCCOCCO2,9,3,10,-2,-3
O=[N+]([O-])c1ccc(Nc2ccccc2)c2nonc12,-4,/,0,1,1
OC(CNCc1ccc(F)cc1)(c1ccc(F)cc1)c1ccc(F)cc1,-9,72*,6,-1,-1
C=CCn1c(NCc2ccc(OC)cc2O)nc2ccccc21,-35,/,-40,2,3
O/N=C/c1ccccc1OCc1ccccc1Cl,-4,32,-29,2,1
COC(=O)c1c(C)oc2ccc(N(C(=O)c3ccncc3)S(=O)(=O)c3ccc4ccccc4c3)cc12,-5,53,-29,4,-2
Cc1cccc(NC(=O)c2nc[nH]c2C(=O)N[C@@H](C)C(=O)OCc2ccccc2)c1,-6,90*,2,0,-5
CCc1cc(C(=O)Cc2cnn(-c3ccccc3)c2)c(O)cc1O,14,77*,-1,-2,-2
CCCCN(CC)c1nc(N)c2c(N)nc(OCC)cc2c1C#N,16,95*,-14,0,4
CC1CCCCN1C(=O)COC(=O)C1CCN(S(=O)(=O)c2ccc3c(c2)OCCO3)CC1 (centres undefined),10,/,11,-1,-4
CC(=O)Nc1ccc(NC(=O)COC(=O)c2cc(S(=O)(=O)N3CCCC3)ccc2O)cc1,9,/,13,1,1
Cc1cc(NC(=O)CSc2nc(C(C)C)nc3sc4c(c23)CCCC4)no1,15,77*,-34,1,6
CCN1C(=O)c2cccc3c(S(=O)(=O)Nc4nc(C)cs4)ccc1c23,4,-14,25,-5,2
C#C[C@]1(O)CC[C@H]2[C@@H]3CCc4cc(OC5CCCC5)ccc4[C@H]3CC[C@@]21C,-17,43,-18,4,6
Cc1ccc(-c2nc(CSCC(=O)N3CCN(c4ccccn4)CC3)c(C)o2)cc1,-2,78*,-25,-2,5
CC(=O)N(C(C)=O)c1nc(-c2ccccc2)cn1/N=C/c1cccc([N+](=O)[O-])c1,11,92*,15,-2,0
Cc1ccc2oc(-c3ccc(C)c(NC(=O)Cc4cccs4)c3)nc2c1,-61,33,-46,3,-1
COc1ccccc1Oc1ccc2c(c1)C(=O)N(c1cccc3ncccc13)C2=O,/,63,/,/,/
Cc1cc(C)nc(N/N=C/C2=C(O)CC(c3ccc(F)cc3)CC2=O)n1 (centres undefined),9,75*,-17,11,-3
CC/C(=N/Nc1cccc(Cl)c1)c1cnnc(SC)n1,-4,-5,-24,-1,-2
C/C(=N\NC(=O)c1nnn(-c2nonc2N)c1CN(C)c1ccccc1)c1cccs1,-4,/,-13,-1,-2
O=C(Cn1nnc(-c2cccc(C(F)(F)F)c2)n1)NC(=O)NCc1ccco1,7,90*,11,-1,4
O=C(Nc1cc(C(F)(F)F)ccc1Cl)c1ccc(NC(=O)C(F)(F)F)cc1,-16,45,1,1,-1
Oc1ccc(N=Nc2n[nH]c(-c3ccccc3)n2)cc1,-87,-1,-161,4,-1

# From PubChem BioAssay
